Screening data as filed in PubChem BioAssay.
Compounds with a hit are over-represented: about 2.4% of the library has one in this group of screens.
HTR5A inv ctr: counter-screen for OPRM1-OPRD1 inverse agonists: human HTR5A inverse agonism. P47898. HTR5A cell line, luminescence. inhibition, % at 9.3 µM. 0.083% of 340,000 active. AID 504634; in the data active = inhibition mostly above about 23%, no sharp cut-off; inactive = mostly below about 18%;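 also: 0% = cells with DMSO and 100% = no-cell wells with DMSO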
Target sequence (P47898 whole entry, looked up): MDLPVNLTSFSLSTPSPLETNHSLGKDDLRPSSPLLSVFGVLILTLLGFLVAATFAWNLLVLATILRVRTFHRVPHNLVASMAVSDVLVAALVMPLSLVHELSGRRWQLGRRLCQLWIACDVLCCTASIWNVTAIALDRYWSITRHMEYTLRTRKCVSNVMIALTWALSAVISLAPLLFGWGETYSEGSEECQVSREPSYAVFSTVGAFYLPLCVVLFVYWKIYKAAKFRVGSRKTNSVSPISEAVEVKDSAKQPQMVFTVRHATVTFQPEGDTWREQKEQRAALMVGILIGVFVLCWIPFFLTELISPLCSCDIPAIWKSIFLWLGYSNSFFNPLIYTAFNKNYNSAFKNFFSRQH
MC4R antag cAMP: antagonists of human melanocortin 4 receptor (MC4R); P32245; MC4R-expressing cells, MTII-stimulated cAMP, LANCE TR-FRET; AID 540295; inhibition, % at 6.5 µM; 0.48% of 360,000 active;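 active = inhibition above its plate's cutoff, the mean of tested wells on that plate plus 3 SD, cut at about 29% in these data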;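 also: 0% = Melanotan II alone and 100% = Melanotan II plus saturating MCL0020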
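Assay system: human MC4R-expressing U2OS cells; reagent: Melanotan II stimulation of cells; dosing: 6.5 µM single dose; timing: compound 30 min, challenge 1 h, detection 1 h; signal: TR-FRET cAMP assay; replicates: one well per compound, no replicates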
OPRM1-OPRD1 ag: agonists of human mu-delta opioid receptor heterodimerization; cells, OPRM1-OPRD1 heterodimerization, luminescence; 0.3% of 340,000 active; AID 504326; activation, % at 9.3 µM; in the data active = activation above about 18%;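 also: 0% = vehicle-treated cells and 100% = reference agonist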
HTR5A ag ctr: HTR5A agonism, opioid heterodimer counter-screen; P47898; HTR5A agonist assay, luminescence, cell-based; activation, % at 9.3 µM; 0.61% of 340,000 active; AID 504692; in the data active = activation mostly above about 9.5%, no sharp cut-off; inactive = mostly below about 7.6%;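 also: 0% = cells with vehicle only and 100% = reference agonist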
MOR-DOR inv ag: inverse agonist of human OPRM1-OPRD1 heterodimerization; P35372+P41143; cell-based MOR-DOR heterodimer luminescence, inverse agonism; inhibition, % at 9.3 µM; 0.21% of 340,000 active; AID 504357; in the data active = inhibition above about 22%, passing the limit was not always enough;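 also: 0% = cells with DMSO and 100% = wells without cells with DMSO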
MC4R barr agon: human MC4R agonism via beta-arrestin. U2OS MC4R beta-arrestin complementation, luminescence; percent of melanotan II response, DMSO zero. AID 540308. P32245. activation, % at 8.9 µM. 0.98% of 360,000 active;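 active = activation above a per-plate cutoff, the mean activation of sample wells on that plate plus 3 SD, cut at about 8% in these data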
MC4R barr ag: human MC4R beta-arrestin agonism confirmation | AID 602192 | activation, % at 8.9 µM | shares compounds with MC4R barr agon | 31% of 2,400 active | U2OS MC4R beta-arrestin recruitment, luminescence; scaled DMSO 0%, Melanotan II 100%;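 active = mean activation across replicates above the hit cutoff set in the earlier primary screen, cut at about 8% in these data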
MOR-DOR barr ag: counter-screen for MC4R agonists: agonists of mu-delta opioid heterodimer | activation, % at 9.2 µM | U2OS PathHunter beta-arrestin, beta-gal luminescence; percent of deltorphin B response, DMSO zero | shares compounds with MC4R barr agon | 5.8% of 2,400 active;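 active = mean activation across replicates exceeds the hit threshold derived in the earlier primary screen, cut at about 18% in these data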;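 also: 100% = deltorphin B at 0.9 µM final and 0% = DMSO alone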
* = called active by the depositor; . = no result shown.

SMILES	HTR5A inv ctr	MC4R antag cAMP	OPRM1-OPRD1 ag	HTR5A ag ctr	MOR-DOR inv ag	MC4R barr agon	MC4R barr ag	MOR-DOR barr ag
O=[N+]([O-])c1cc(-c2ccccc2)cc([N+](=O)[O-])c1O	10	3	-7	-3	30	-2	.	.
Cc1ccc(NC(=S)N/N=C/c2ccc(Cl)c([N+](=O)[O-])c2)cc1	0	28	3	5	-17	21*	5	3
Clc1ccc(OCc2nn3c(-c4ccco4)nnc3s2)c(Cl)c1	-12	0	3	-6	-16	21*	1	7
Cc1ccc2cc(C)c(SCC(=O)Nc3cc(C)on3)nc2c1	-9	18	3	5	-22	20*	6	3
Cc1nnnn1/C(=C\c1ccccc1)C(=O)OCC(=O)Nc1ccc(Cl)cc1F	-21	-26	1	8	-7	37*	24*	4
CCN(CC)CC(=O)Nc1cccc2c1C(=O)c1ccccc1C2=O	-7	24	9	3	-67	11*	2	6
CN1CCc2c(sc3c2c(=O)n(-c2ccc(Cl)cc2)c2nncn32)C1	-2	8	0	-2	1	0	.	.
O=c1c2ccccc2nc(SCc2nc3ccccc3s2)n1Cc1ccco1	2	21	4	6	-24	11*	-2	5
Cc1cccc(C)c1OCCOC(=O)c1n[nH]c2ccccc12	-14	-15	8	5	-46	1	.	.
CCOc1ccc(NC(=S)NC(=O)/C=C/c2ccc(OC)c(OC)c2)c([N+](=O)[O-])c1	-13	-2	1	3	-3	17*	12*	9
O=C1CNCc2[nH]c3ccccc3c2N1c1ccccc1	7	-1	0	-3	0	-2	.	.
CNc1cnn(-c2ccccc2)c(=O)c1Cl	-20	3	-2	6	9	-1	.	.
O=S(=O)(NN=C1CCCCCCC1)c1ccccc1	.	16	.	.	.	-1	.	.
COCCNC(=O)C1(C)CCCN(C(=O)c2cccnc2SC)C1 (stereo unspecified)	.	-12	.	.	.	1	.	.
Cc1ccc2sc(N(CCCN(C)C)C(=O)c3nc4ccccc4s3)nc2c1C	-15	3	2	5	-12	40*	26*	31*
S=C(Nc1ccc(Cl)c(Cl)c1)N1CCN(c2ccccn2)CC1	-25	27	10	14	-51	15*	2	7
Cc1c(P(=S)(c2ccccc2)c2ccccc2)[n+]2ccccc2n1C/C=C/c1ccccc1	.	15	.	.	.	15*	6	37*
COc1ccc(OCC(O)CN2CCNCC2)cc1 (stereo unspecified)	-11	-2	-2	3	8	-2	.	.
CCCc1ccc(Oc2coc3cc(OCC(=O)Nc4ccccc4C)ccc3c2=O)cc1	6	7	2	6	-10	22*	15*	7
CC(CC(=O)N1CCc2ccccc21)n1cccn1 (stereo unspecified)	-26	7	0	4	-2	-2	.	.
O=C(O)CCCC(=O)N1N=C(c2ccccc2)CC1c1cccs1 (stereo unspecified)	-18	13	-1	6	6	0	.	.
CCOC(=O)Cc1csc(N/N=C/c2cccc([N+](=O)[O-])c2)n1	1	-4	5	2	-35	14*	0	10
C=C(C)Cn1c2ccc(NC(=O)CCc3cccc(Cl)c3)cc2c(=O)n1C	.	-14	.	.	.	-3	.	.
O=C(O)c1c(Cl)c(Cl)c(Cl)c(Cl)c1C(=O)OCC1CCCO1 (stereo unspecified)	.	4	.	.	.	-2	.	.
Cc1ccccc1-c1nc(-c2ccc(NC(=O)c3ccc4c(c3)OCO4)cc2)no1	1	15	2	-1	-7	23*	17*	4
SMILES	HTR5A inv ctr	MC4R antag cAMP	OPRM1-OPRD1 ag	HTR5A ag ctr	MOR-DOR inv ag	MC4R barr agon	MC4R barr ag	MOR-DOR barr ag
Cc1ccc(C)c(N(CC(=O)NC2CCCC2)C(=O)c2cc3cc4cccc(C)c4nc3s2)c1	-4	12	1	2	-5	-1	.	.
O=C(Nc1ccc(NC(=O)c2ccc(Cl)cc2Cl)cc1)c1cccs1	-21	0	12	7	-88	3	.	.
CCCCCCCC/C=C\CCCCCCCC(=O)NCCc1ccc(O)c(O)c1	-54	14	3	8	-14	9.8*	7	5
COc1ccc(/C=C/C=N/NC(=O)COc2ccc(OC)cc2)cc1	-2	-7	-1	-3	6	3	.	.
CN(C)S(=O)(=O)c1cc(NC(=O)CNCc2ccc(F)cc2)ccc1Cl	5	8	1	-1	-3	-1	.	.
Cc1ccc(C(=O)NC(=O)CSc2ncccc2C(=O)O)cc1	12	-4	-3	7	14	-1	.	.
Cc1cc(/C=C2\SC(=S)N(C)C2=O)c(C)n1-c1ccccc1O	-2	0	14	1	-72	0	.	.
CC(C)c1cccc(C(C)C)c1NC(=O)CNCc1ccccc1F	9	24	5	0	-32	2	.	.
O=C(Nc1ccc(F)cc1)c1cc(-c2ccncc2)nc2c(Cl)cccc12	-16	-2	7	7	-35	12*	1	10
CC1=NN(c2nc(N)nc(/C(C#N)=C/c3ccc([N+](=O)[O-])o3)n2)C(C)(C)C1	7	-42	10	-2	-48	37*	163*	172*
Cc1ccc(C(=O)Nc2c(C)cc(-c3ccc(Cl)cc3)oc2=O)cc1	-6	-6	1	4	-5	19*	0	8
CN(C)c1ccc(/C=C(\C#N)C(=O)c2ccccc2)cc1	-6	11	0	1	0	19*	-1	2
CCOc1ccccc1N1CCN(S(=O)(=O)c2ccc(F)c(F)c2)CC1	-7	6	0	-1	1	1	.	.
CCC(C)n1c(SCC(=O)NC2CCS(=O)(=O)C2)nc2ccccc2c1=O (stereo unspecified)	6	-4	-2	-1	12	-1	.	.
O=C(CCSc1nnc2ccccn12)Nc1ccc(F)cc1	-14	9	-1	-1	5	0	.	.
COc1ccc(N(C(=O)c2ccco2)C(C(=O)NC2CCCCC2)c2cccs2)cc1OC (stereo unspecified)	-16	12	-2	6	12	-3	.	.
